ChEMBL document CHEMBL5705885, “CYT387, a selective JAK1/JAK2 inhibitor: in vitro assessment of kinase selectivity and preclinical studies using cell lines and primary cells from polycythemia vera patients” (Leukemia, 2009)

Legend:
[1] = target: Vascular endothelial growth factor receptor 2 (Homo sapiens, UniProt P35968); assay: Inhibition of KDR (unknown origin)
[2] = target: Serine/threonine-protein kinase 26 (Homo sapiens, UniProt Q9P289); assay: Inhibition of MST4 (unknown origin)
[3] = target: High affinity nerve growth factor receptor (Homo sapiens, UniProt P04629); assay: Inhibition of NTRK1 (unknown origin)
[4] = target: T1, Platelet-derived growth factor receptor alpha (Homo sapiens, UniProt P16234); assay: Inhibition of PDGFRA (unknown origin)
[5] = target: T2, Tyrosine-protein kinase SYK (Homo sapiens, UniProt P43405); assay: Inhibition of SYK (unknown origin)
[6] = target: Beta-adrenergic receptor kinase 1 (Homo sapiens, UniProt P25098); assay: Inhibition of ADRBK1 (unknown origin)
Ephrin type-A receptor 1 = Ephrin type-A receptor 1 (Homo sapiens, UniProt P21709); assay: Inhibition of EPHA1 (unknown origin)
Ephrin type-A receptor 2 = Ephrin type-A receptor 2 (Homo sapiens, UniProt P29317); assay: Inhibition of EPHA2 (unknown origin)
[7] = target: Receptor tyrosine-protein kinase erbB-2 (Homo sapiens, UniProt P04626); assay: Inhibition of ERBB2 (unknown origin)
[8] = target: Fibroblast growth factor receptor 3 (Homo sapiens, UniProt P22607); assay: Inhibition of FGFR3 (unknown origin)
[9] = target: Tyrosine-protein kinase FRK (Homo sapiens, UniProt P42685); assay: Inhibition of FRK (unknown origin)
[10] = target: Interleukin-1 receptor-associated kinase 4 (Homo sapiens, UniProt Q9NWZ3); assay: Inhibition of IRAK4 (unknown origin)
[11] = target: Mitogen-activated protein kinase 12 (Homo sapiens, UniProt P53778); assay: Inhibition of MAPK12 (unknown origin)
[12] = target: Mitogen-activated protein kinase 14 (Homo sapiens, UniProt Q16539); assay: Inhibition of MAPK14 (unknown origin)
[13] = target: Serine/threonine-protein kinase pim-1 (Homo sapiens, UniProt P11309); assay: Inhibition of PIM1 (unknown origin)
[14] = target: cAMP-dependent protein kinase catalytic subunit alpha (Homo sapiens, UniProt P17612); assay: Inhibition of PRKACA (unknown origin)
[15] = target: Testis-specific serine/threonine-protein kinase 2 (Homo sapiens, UniProt Q96PF2); assay: Inhibition of STK22B (unknown origin)
BaF3 [16] = assay: Antiproliferative activity against mouse BaF3 cells harboring TEL-JAK3 measured after 72 hrs by Alamar blue staining based analysis; assay type: functional, cell-based; conditions: BaF3, 72 h
Method in brief: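 Murine Ba/F3 cells carrying TEL/JAK2 or TEL/JAK3 fusions, grown in DMEM with 10% fetal calf serum. Compound stocks in DMSO were diluted in culture medium. Proliferation was read by Alamar Blue after 72 h incubation at 37 °C under 5% CO2.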

BaF3 [17] = assay: Antiproliferative activity against mouse BaF3 cells harboring MPLW515L measured after 72 hrs by Alamar blue staining based analysis; assay type: functional, cell-based; conditions: BaF3, 72 h
Method in brief: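 Ba/F3 murine cells expressing JAK2V617F or MPLW515L. Compound stocks in DMSO were diluted into culture medium. After 72 h at 37 °C in 5% CO2, proliferation was quantified with the Alamar Blue assay.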

MV4-11 = assay: Antiproliferative activity against human MV4-11 cells measured after 72 hrs by Alamar blue staining based analysis; assay type: functional, cell-based; conditions: MV4-11, 72 h
Method in brief: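 Cells were exposed for 72 h at 37 °C under 5% CO2 to compound made up as DMSO stock and diluted in culture medium. Proliferation was then read by Alamar Blue.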

[18] = target: Signal transducer and activator of transcription 5A (Homo sapiens) (UniProt P42229); assay: Inhibition of STAT5 phosphorylation in human HEL cells by Western blot analysis; assay type: cell-based; conditions: dose <= 1.0 µM
Method in brief: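 HEL cells were starved overnight in RPMI with 1% FCS, then exposed to compound for 2 h at 37 °C. Cells were lysed in RIPA buffer (50 mM HEPES pH 7.4, 150 mM NaCl, 1% Triton X-100, deoxycholate, 0.1% SDS) with protease and phosphatase inhibitors. Protein was quantified by Bradford assay and blots were developed by chemiluminescence. Membranes were stripped and reprobed for total STAT5.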

[19] = target: Rho-associated protein kinase 2 (Homo sapiens, UniProt O75116); conditions: dose 100.0 nM
[20] = target: Serine/threonine-protein kinase TBK1 (Homo sapiens) (UniProt Q9UHD2); conditions: dose 100.0 nM
[21] = target: Activin receptor type-1B (Homo sapiens) (UniProt P36896); conditions: dose 100.0 nM
Aurora kinase B = Aurora kinase B (Homo sapiens, UniProt Q96GD4); conditions: dose 100.0 nM
[22] = target: Serine/threonine-protein kinase B-raf (Homo sapiens, UniProt P15056); conditions: dose 100.0 nM
[23] = target: Cyclin-dependent kinase 1/cyclin B1 (Homo sapiens) (UniProt P06493+P14635); conditions: dose 100.0 nM
[24] = target: Cyclin-dependent kinase 5/CDK5 activator 1 (Homo sapiens) (UniProt Q00535+Q15078); conditions: dose 100.0 nM
[25] = target: Homeodomain-interacting protein kinase 4 (Homo sapiens) (UniProt Q8NE63); conditions: dose 100.0 nM
[26] = target: Mitogen-activated protein kinase kinase kinase 8 (Homo sapiens, UniProt P41279); conditions: dose 100.0 nM
[27] = target: Mitogen-activated protein kinase 10 (Homo sapiens) (UniProt P53779); conditions: dose 100.0 nM
[28] = target: Tyrosine-protein kinase Mer (Homo sapiens) (UniProt Q12866); conditions: dose 100.0 nM
[29] = target: Serine/threonine-protein kinase Nek9 (Homo sapiens) (UniProt Q8TD19); conditions: dose 100.0 nM
[30] = target: T1, Platelet-derived growth factor receptor alpha; conditions: dose 100.0 nM
[31] = target: Serine/threonine-protein kinase N1 (Homo sapiens, UniProt Q16512); conditions: dose 100.0 nM
[32] = target: Testis-specific serine/threonine-protein kinase 1 (Homo sapiens) (UniProt Q9BXA7); conditions: dose 100.0 nM
[33] = target: T2, Tyrosine-protein kinase SYK; conditions: dose 100.0 nM

T1 sequence (P16234 whole entry): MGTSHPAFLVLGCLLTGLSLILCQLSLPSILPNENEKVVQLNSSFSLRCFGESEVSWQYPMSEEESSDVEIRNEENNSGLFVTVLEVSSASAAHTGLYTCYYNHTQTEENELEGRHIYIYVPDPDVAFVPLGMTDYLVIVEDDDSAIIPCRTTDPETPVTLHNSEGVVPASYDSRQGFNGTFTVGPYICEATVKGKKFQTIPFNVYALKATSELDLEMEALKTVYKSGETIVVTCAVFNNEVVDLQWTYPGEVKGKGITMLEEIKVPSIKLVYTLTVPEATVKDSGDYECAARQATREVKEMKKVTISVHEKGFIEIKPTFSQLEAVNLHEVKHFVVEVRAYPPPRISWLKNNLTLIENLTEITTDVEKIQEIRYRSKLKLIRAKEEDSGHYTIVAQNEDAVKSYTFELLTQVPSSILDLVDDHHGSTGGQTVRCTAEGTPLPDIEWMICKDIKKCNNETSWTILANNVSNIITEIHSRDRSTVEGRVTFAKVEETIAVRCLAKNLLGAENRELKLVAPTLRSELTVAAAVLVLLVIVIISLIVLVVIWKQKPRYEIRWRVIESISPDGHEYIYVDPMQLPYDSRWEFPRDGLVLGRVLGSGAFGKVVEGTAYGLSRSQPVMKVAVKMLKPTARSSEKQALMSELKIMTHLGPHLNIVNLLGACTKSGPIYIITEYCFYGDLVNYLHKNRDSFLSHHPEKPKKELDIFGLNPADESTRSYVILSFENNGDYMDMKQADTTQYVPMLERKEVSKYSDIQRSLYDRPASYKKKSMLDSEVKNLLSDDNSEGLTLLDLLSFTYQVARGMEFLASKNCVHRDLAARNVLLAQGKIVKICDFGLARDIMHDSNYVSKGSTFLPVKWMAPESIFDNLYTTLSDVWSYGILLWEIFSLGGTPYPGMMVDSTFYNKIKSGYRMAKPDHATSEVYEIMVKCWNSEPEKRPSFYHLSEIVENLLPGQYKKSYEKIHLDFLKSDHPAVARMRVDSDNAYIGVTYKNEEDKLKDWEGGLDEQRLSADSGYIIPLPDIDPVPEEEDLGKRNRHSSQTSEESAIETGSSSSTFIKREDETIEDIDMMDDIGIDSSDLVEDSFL
Mitogen-activated protein kinase 12, sequence (P53778 whole entry): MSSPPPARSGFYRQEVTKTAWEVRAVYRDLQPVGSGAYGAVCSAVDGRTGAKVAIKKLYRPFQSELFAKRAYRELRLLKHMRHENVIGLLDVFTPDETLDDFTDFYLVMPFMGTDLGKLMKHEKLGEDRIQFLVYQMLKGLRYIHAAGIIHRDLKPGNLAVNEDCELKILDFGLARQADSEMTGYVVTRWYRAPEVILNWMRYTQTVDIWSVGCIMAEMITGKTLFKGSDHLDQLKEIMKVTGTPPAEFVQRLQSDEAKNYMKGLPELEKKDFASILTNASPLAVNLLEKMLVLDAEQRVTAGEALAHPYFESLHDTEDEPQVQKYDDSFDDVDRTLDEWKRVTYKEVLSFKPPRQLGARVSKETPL
Aurora kinase B, sequence (Q96GD4 whole entry): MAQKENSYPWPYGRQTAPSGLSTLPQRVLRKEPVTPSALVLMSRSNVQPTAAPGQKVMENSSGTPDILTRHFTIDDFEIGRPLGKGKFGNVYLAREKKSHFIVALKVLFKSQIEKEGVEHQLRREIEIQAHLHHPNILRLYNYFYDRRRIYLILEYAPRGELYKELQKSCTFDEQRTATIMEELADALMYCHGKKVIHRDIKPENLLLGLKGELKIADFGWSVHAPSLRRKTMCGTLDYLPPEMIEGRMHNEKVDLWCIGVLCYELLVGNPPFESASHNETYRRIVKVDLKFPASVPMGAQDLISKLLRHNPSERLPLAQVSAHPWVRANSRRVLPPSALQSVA
Tyrosine-protein kinase Mer (Homo sapiens), sequence (Q12866 whole entry): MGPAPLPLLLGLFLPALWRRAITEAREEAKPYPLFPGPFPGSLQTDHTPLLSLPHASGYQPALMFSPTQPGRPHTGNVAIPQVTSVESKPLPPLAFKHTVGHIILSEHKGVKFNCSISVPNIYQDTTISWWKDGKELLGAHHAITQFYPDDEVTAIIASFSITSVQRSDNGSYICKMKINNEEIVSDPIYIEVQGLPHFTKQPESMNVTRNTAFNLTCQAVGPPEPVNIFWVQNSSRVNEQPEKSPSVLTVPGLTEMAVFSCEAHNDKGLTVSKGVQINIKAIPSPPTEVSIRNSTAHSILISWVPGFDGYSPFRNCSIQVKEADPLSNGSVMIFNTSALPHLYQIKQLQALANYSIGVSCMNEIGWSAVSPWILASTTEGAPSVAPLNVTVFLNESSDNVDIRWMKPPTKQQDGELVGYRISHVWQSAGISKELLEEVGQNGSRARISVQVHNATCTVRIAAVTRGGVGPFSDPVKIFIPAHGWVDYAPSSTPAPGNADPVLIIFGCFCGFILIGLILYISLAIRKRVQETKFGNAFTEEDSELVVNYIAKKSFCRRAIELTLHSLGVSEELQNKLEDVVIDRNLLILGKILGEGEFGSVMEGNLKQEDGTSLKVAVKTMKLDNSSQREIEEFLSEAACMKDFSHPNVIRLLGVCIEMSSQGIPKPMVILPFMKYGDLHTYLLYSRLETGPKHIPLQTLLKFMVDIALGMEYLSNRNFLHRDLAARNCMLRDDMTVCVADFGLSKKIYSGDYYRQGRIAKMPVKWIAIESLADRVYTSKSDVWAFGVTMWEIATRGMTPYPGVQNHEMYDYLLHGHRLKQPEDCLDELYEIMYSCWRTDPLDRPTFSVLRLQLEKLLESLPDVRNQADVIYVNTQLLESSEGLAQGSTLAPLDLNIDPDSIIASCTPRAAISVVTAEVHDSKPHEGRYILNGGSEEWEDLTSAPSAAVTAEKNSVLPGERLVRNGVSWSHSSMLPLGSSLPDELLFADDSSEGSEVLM
Vascular endothelial growth factor receptor 2, sequence (P35968 whole entry): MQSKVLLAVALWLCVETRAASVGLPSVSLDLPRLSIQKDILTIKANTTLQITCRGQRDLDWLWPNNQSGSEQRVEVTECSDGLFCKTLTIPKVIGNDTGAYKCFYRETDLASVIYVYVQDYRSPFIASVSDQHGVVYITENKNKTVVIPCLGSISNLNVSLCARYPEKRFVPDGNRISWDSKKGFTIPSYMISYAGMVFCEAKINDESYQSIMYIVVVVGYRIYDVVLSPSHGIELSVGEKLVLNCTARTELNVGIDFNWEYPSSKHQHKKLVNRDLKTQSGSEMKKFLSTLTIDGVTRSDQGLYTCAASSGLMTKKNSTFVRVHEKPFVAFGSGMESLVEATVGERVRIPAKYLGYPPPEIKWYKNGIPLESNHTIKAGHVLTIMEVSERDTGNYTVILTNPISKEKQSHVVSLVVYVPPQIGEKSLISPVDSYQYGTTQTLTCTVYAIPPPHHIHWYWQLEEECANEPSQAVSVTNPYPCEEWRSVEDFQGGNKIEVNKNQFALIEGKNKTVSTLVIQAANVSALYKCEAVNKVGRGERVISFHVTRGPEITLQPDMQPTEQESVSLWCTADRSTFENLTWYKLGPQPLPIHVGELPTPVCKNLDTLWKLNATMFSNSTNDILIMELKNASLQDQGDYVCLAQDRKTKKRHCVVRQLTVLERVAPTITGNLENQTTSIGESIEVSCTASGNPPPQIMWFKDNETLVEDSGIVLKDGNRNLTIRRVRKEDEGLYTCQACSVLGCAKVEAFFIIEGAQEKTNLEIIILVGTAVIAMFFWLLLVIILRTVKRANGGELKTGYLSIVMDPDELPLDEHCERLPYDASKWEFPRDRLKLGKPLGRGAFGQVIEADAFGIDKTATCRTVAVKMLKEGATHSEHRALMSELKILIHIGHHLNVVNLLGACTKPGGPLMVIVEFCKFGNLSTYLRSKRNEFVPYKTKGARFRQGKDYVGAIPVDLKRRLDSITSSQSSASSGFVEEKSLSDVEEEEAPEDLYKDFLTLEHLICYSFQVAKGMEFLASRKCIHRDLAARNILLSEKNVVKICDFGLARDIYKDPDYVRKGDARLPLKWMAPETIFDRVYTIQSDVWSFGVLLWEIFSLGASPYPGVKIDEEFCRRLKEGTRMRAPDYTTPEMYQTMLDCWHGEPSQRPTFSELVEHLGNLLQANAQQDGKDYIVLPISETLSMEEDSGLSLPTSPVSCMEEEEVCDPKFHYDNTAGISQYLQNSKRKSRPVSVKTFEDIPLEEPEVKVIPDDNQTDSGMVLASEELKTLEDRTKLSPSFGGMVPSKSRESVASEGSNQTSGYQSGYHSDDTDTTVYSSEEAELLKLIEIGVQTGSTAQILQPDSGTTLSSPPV
Beta-adrenergic receptor kinase 1, sequence (P25098 whole entry): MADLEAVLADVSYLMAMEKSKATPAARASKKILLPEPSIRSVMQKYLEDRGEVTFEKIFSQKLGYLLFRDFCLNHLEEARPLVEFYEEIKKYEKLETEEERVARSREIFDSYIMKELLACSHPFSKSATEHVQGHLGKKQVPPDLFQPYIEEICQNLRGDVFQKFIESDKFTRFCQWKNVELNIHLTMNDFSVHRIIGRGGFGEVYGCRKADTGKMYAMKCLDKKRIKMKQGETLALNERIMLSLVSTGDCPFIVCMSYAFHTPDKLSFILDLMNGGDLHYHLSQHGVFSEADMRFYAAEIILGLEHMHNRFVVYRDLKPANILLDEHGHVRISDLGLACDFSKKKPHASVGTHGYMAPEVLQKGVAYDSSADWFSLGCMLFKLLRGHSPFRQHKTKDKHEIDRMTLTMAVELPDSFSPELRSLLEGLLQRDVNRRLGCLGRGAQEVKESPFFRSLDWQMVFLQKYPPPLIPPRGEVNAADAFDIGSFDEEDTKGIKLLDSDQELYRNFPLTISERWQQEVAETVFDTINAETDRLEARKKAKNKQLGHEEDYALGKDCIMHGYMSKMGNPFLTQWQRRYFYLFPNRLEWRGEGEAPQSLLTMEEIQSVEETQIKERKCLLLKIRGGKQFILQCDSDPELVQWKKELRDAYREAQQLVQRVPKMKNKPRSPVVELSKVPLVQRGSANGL

IC50 [1]: < 1000 nM | IC50 [2]: < 1000 nM | IC50 [3]: < 1000 nM | IC50 [4]: < 1000 nM | IC50 [5]: < 1000 nM | IC50 [6]: > 1000 nM | IC50 (Ephrin type-A receptor 1): > 1000 nM | IC50 (Ephrin type-A receptor 2): > 1000 nM | IC50 [7]: > 1000 nM | IC50 [8]: > 1000 nM | IC50 [9]: > 1000 nM | IC50 [10]: > 1000 nM | IC50 [11]: > 1000 nM | IC50 [12]: > 1000 nM | IC50 [13]: > 1000 nM | IC50 [14]: > 1000 nM | IC50 [15]: > 1000 nM | IC50 (BaF3 [16]): 2350 nM | IC50 (BaF3 [17]): 200 nM | IC50 (MV4-11): 3000 nM | inhibition [18]: Dose-Dependent Effect | inhibition [19]: > 50% | inhibition [20]: > 50% | inhibition [21]: < 50% | inhibition (Aurora kinase B): < 50% | inhibition [22]: < 50% | inhibition [23]: < 50% | inhibition [24]: < 50% | inhibition [25]: < 50% | inhibition [26]: < 50% | inhibition [27]: < 50% | inhibition [28]: < 50% | inhibition [30]: < 50% | inhibition [31]: < 50% | inhibition [32]: < 50% | inhibition [33]: < 50%
Compound: N#CCNC(=O)c1ccc(-c2ccnc(Nc3ccc(N4CCOCC4)cc3)n2)cc1 [MOMELOTINIB]
inhibition [29]: < 50%
